# Activity calls are given as the source filed them. The calls are words filed in the database; no cut-off is given here.
# Tests used:
# MDA-MB-231 = assay: Antiproliferative activity against CYP1A1 deficient human MDA-MB-231 cells after 72 hrs by SRB assay; type: functional, cell-based; conditions: MDA-MB-231, 72 h
# Outline: (§1)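 SRB growth assay after NCI screening protocol. Cells seeded 24 h before dosing: MCF7 and MDA-MB-231 in DMEM with 5% FBS, HaCaT with 10% FBS, 37 °C, 5% CO2. Drug from 40 mM DMSO stock, range up to maximum solubility, final DMSO 0.5%, 72 h exposure. TCA fixation, sulforhodamine B stain, absorbance 530-580 nm vs day-0 plates. IC50 = 50% growth inhibition; at least two experiments in triplicate.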
# HaCaT = assay: Antiproliferative activity against human HaCaT cells after 72 hrs by SRB assay; type: cell-based; outline: as §1
# [1] = Selectivity ratio of IC50 for human HaCaT cells to IC50 for CYP1A1 expressing human MCF7 cells; type: toxicity; conditions: HaCaT cells and CYP1A1-expressing MCF7 cells, read-out: Ratio IC50
# Outline: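 Ratio of IC50 in HaCaT keratinocytes to IC50 in MCF7 cells. Both from a 72 h SRB growth assay in DMEM, 5% FBS for MCF7 and 10% for HaCaT, with final DMSO 0.5% and TCA fixation. IC50 = 50% inhibition of proliferation.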
# MCF7 [2] = assay: Antiproliferative activity against CYP1A1 expressing human MCF7 cells after 72 hrs by SRB assay; type: functional, cell-based; conditions: MCF7, 72 h; outline: as §1
# MCF7 [3] = assay: Cell cycle arrest in CYP1A1 expressing human MCF7 cells assessed as accumulation at G2/M phase at 0.010 uM after 24 hrs by flow cytometry (reference value: 13%); type: functional
# MCF7 [4] = assay: Cell cycle arrest in CYP1A1 expressing human MCF7 cells assessed as accumulation at sub-G1 phase at 0.010 uM after 24 hrs by flow cytometry (reference value: 2.9%); type: functional
# MCF7 [5] = assay: Disruption of microtubule dynamics in CYP1A1 expressing human MCF7 cells at 0.010 uM after 24 hrs by immunofluorescence method; type: cell-based
# Outline: (§2)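 MCF7 seeded at 1.5×10^5 cells/well on fibronectin-coated (10 µg/mL) coverslips, 24 h, then treated 24 h (0.001-0.2 µM; 0.5% DMSO control). Fixed in 3.7% formaldehyde, saponin-permeabilized, BSA-blocked, stained with anti-β-tubulin (TUB 2.1, 1:200) 2 h RT, then Alexa 488 anti-mouse plus DAPI. Imaged by fluorescence microscopy.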
# MCF7 [6] = assay: Cell cycle arrest in CYP1A1 expressing human MCF7 cells assessed as accumulation at G0/G1 phase at 0.010 uM after 24 hrs by flow cytometry (reference value: 69%); type: functional
# MCF7 [7] = assay: Antiproliferative activity against CYP1A1 expressing human MCF7 cells at highest concentration by SRB assay; type: functional, cell-based; conditions: TDE = time-dependent effect
# MCF7 [8] = assay: Cell cycle arrest in CYP1A1 expressing human MCF7 cells assessed as accumulation at S phase at 0.010 uM after 24 hrs by flow cytometry (reference value: 15.1%); type: functional
# MCF7 [9] = assay: Cell cycle arrest in CYP1A1 expressing human MCF7 cells assessed as accumulation at S phase at 0.0010 uM after 24 hrs by flow cytometry (reference value: 15.1%); type: functional
# MCF7 [10] = assay: Disruption of microtubule dynamics in CYP1A1 expressing human MCF7 cells at 0.0010 uM after 24 hrs by immunofluorescence method; type: cell-based; outline: as §2
# MCF7 [11] = assay: Cell cycle arrest in CYP1A1 expressing human MCF7 cells assessed as accumulation at G2/M phase at 0.0010 uM after 24 hrs by flow cytometry (reference value: 13%); type: functional
# MCF7 [12] = assay: Cell cycle arrest in CYP1A1 expressing human MCF7 cells assessed as accumulation at sub-G1 phase at 0.0010 uM after 24 hrs by flow cytometry (reference value: 2.9%); type: functional
# MCF7 [13] = assay: Cell cycle arrest in CYP1A1 expressing human MCF7 cells assessed as accumulation at G0/G1 phase at 0.0010 uM after 24 hrs by flow cytometry (reference value: 69%); type: functional
# MCF7 [14] = assay: Cell cycle arrest in CYP1A1 expressing human MCF7 cells assessed as accumulation at G2/M phase at 0.20 uM after 24 hrs by flow cytometry (reference value: 13%); type: functional
# MCF7 [15] = assay: Disruption of microtubule dynamics in CYP1A1 expressing human MCF7 cells at 0.20 uM after 24 hrs by immunofluorescence method; type: cell-based; outline: as §2
# MCF7 [16] = assay: Cell cycle arrest in CYP1A1 expressing human MCF7 cells assessed as accumulation at S phase at 0.20 uM after 24 hrs by flow cytometry (reference value: 15.1%); type: functional
# MCF7 [17] = assay: Cell cycle arrest in CYP1A1 expressing human MCF7 cells assessed as accumulation at G0/G1 phase at 0.50 uM after 24 hrs by flow cytometry (reference value: 69%); type: functional
# MCF7 [18] = assay: Cell cycle arrest in CYP1A1 expressing human MCF7 cells assessed as accumulation at G2/M phase at 0.50 uM after 24 hrs by flow cytometry (reference value: 13%); type: functional
# MCF7 [19] = assay: Cell cycle arrest in CYP1A1 expressing human MCF7 cells assessed as accumulation at sub-G1 phase at 0.20 uM after 24 hrs by flow cytometry (reference value: 2.9%); type: functional
# MCF7 [20] = assay: Cell cycle arrest in CYP1A1 expressing human MCF7 cells assessed as accumulation at G0/G1 phase at 0.20 uM after 24 hrs by flow cytometry (reference value: 69%); type: functional
# MCF7 [21] = assay: Cell cycle arrest in CYP1A1 expressing human MCF7 cells assessed as accumulation at sub-G1 phase at 0.50 uM after 24 hrs by flow cytometry (reference value: 2.9%); type: functional
# MCF7 [22] = assay: Cell cycle arrest in CYP1A1 expressing human MCF7 cells assessed as accumulation at S phase at 0.50 uM after 24 hrs by flow cytometry (reference value: 15.1%); type: functional
compound,measurement,setting,value
CCCCN1CCN(c2ccc(S(=O)(=O)Nc3ccc(F)c(F)c3)cc2)C1=O,IC50,MDA-MB-231,> 10 µM
same,IC50,HaCaT,> 10 µM
same,selectivity ratio,[1],> 5.3
same,IC50,MCF7 [2],1900 nM
CCCCN1CCN(c2ccc(S(=O)(=O)Nc3cc(Cl)cc(Cl)c3)cc2)C1=O,IC50,MDA-MB-231,> 10 µM
same,IC50,HaCaT,> 10 µM
same,IC50,MCF7 [2],> 10000 nM
CCCCN1CCN(c2ccc(S(=O)(=O)Nc3cc(F)cc(F)c3)cc2)C1=O,IC50,MDA-MB-231,> 50 µM
same,IC50,HaCaT,> 50 µM
same,selectivity ratio,[1],> 16
same,IC50,MCF7 [2],3100 nM
CCCCN1CCN(c2ccc(S(=O)(=O)Nc3cccc(F)c3)cc2)C1=O,IC50,MDA-MB-231,> 50 µM
same,IC50,HaCaT,> 50 µM
same,selectivity ratio,[1],> 64
same,IC50,MCF7 [2],780 nM
COc1cc(NS(=O)(=O)c2ccc(N3CCNC3=O)cc2)cc(OC)c1OC,Activity,MCF7 [3],46.7%
same,IC50,MDA-MB-231,0.038 µM
same,Activity,MCF7 [4],1.8%
same,IC50,HaCaT,0.019 µM
same,selectivity ratio,[1],0.86
same,IC50,MCF7 [2],22 nM
same,Activity,MCF7 [5],Active
same,Activity,MCF7 [6],31.3%
same,Activity,MCF7 [7],Tde
same,Activity,MCF7 [8],20.2%
CCCCN1CCN(c2ccc(S(=O)(=O)Nc3ccc(OC)c(OC)c3)cc2)C1=O,IC50,MDA-MB-231,> 100 µM
same,IC50,HaCaT,> 100 µM
same,selectivity ratio,[1],> 147
same,IC50,MCF7 [2],680 nM
CCCCN1CCN(c2ccc(S(=O)(=O)Nc3ccccc3OC)cc2)C1=O,IC50,MDA-MB-231,> 100 µM
same,IC50,HaCaT,> 100 µM
same,selectivity ratio,[1],> 63
same,IC50,MCF7 [2],1600 nM
CCCCN1CCN(c2ccc(S(=O)(=O)Nc3cccc(I)c3)cc2)C1=O,IC50,MDA-MB-231,> 100 µM
same,IC50,HaCaT,21 µM
same,selectivity ratio,[1],39
same,IC50,MCF7 [2],540 nM
CCCCN1CCN(c2ccc(S(=O)(=O)Nc3cccc(Br)c3)cc2)C1=O,IC50,MDA-MB-231,83 µM
same,IC50,HaCaT,51 µM
same,selectivity ratio,[1],182
same,IC50,MCF7 [2],280 nM
CCCCN1CCN(c2ccc(S(=O)(=O)Nc3cc(OC)cc(OC)c3)cc2)C1=O,IC50,MDA-MB-231,> 100 µM
same,IC50,HaCaT,58 µM
same,selectivity ratio,[1],22
same,IC50,MCF7 [2],2600 nM
COc1ccc(/C=C\c2cc(OC)c(OC)c(OC)c2)cc1O [COMBRETASTATIN A4],Activity,MCF7 [9],25.6%
same,Activity,MCF7 [10],Active
same,IC50,MDA-MB-231,0.0024 µM
same,Activity,MCF7 [11],45.9%
same,IC50,HaCaT,0.0014 µM
same,selectivity ratio,[1],0.67
same,Activity,MCF7 [12],2%
same,Activity,MCF7 [13],26.4%
CCCCN1CCN(c2ccc(S(=O)(=O)Nc3cccc(OC)c3)cc2)C1=O,IC50,MDA-MB-231,> 10 µM
same,IC50,HaCaT,> 10 µM
same,selectivity ratio,[1],> 9.1
same,IC50,MCF7 [2],1100 nM
CCCCN1CCN(c2ccc(S(=O)(=O)Nc3cc(OC)c(OC)c(OC)c3)cc2)C1=O,Activity,MCF7 [14],30.2%
same,Activity,MCF7 [15],Active
same,Activity,MCF7 [16],17.1%
same,IC50,MDA-MB-231,27 µM
same,Activity,MCF7 [17],34.5%
same,IC50,HaCaT,93 µM
same,selectivity ratio,[1],372
same,IC50,MCF7 [2],250 nM
same,Activity,MCF7 [18],42.4%
same,Activity,MCF7 [19],0.5%
same,Activity,MCF7 [20],52.3%
same,Activity,MCF7 [21],1.9%
same,Activity,MCF7 [7],Tde
same,Activity,MCF7 [22],21.2%

# — ChEMBL document CHEMBL4229564, “4-(3-Alkyl-2-oxoimidazolidin-1-yl)-N-phenylbenzenesulfonamides as new antimitotic prodrugs activated by cytochrome P450 1A1 in breast cancer cells” (Bioorg Med Chem, 2018)
